The values that follow come from ChEMBL document CHEMBL4699410, “Discovery, SAR study and ADME properties of methyl 4-amino-3-cyano-1-(2-benzyloxyphenyl)-1H-pyrazole-5-carboxylate as an HIV-1 replication inhibitor” (RSC Med Chem, 2020).

The nature of data set [1]: Cytotoxicity against human HeLa-P4 cells at 50 uM […] by MTS assay relative to control. The class given is cell-based. As to conditions: hela p4, 50 µM. A general note: Formazan colour is commonly taken as a measure of viable cells.
Data set [2] has as its system Human immunodeficiency virus 1. Description: Antiviral activity against HIV1 LAI infected in human HeLa-P4 cells harboring a stably integrated LTR-linked LacZ reporter gene assessed as inhibition of viral replication at 50 uM preincubated with cells for 2 hrs followed by viral infection and measured after 48 hrs of compound challenge by CPRG based beta-galactosidase assay relative to control. The class given is functional. To be noted: Human immunodeficiency virus 1, LAI, HeLaP4. The method in brief:
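Single-concentration screen: HeLa P4 cells (stably integrated LTR–LacZ reporter) infected with HIV-1 Laï and incubated 48 h with compound at 50 µM; zidovudine as positive control.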
On the technique in general: A reporter such as luciferase makes a cellular process visible.

Data set [3] in a line: Cmax in iv dosed mouse plasma measured after 10 mins. The class given is ADME, organism-based. Also noted: route intravenous, time 10 min.
Data set [4] concerns Human immunodeficiency virus 1. Nature of the data set: Antiviral activity against HIV1 LAI infected in human MT2 cells assessed as suppression of viral replication up to 50 uM pre-incubated with cells for 2 hr before viral infection and measured after 3 days of cultivation by RT-PCR analysis. The class given is functional, organism-based. To be noted: dose microM <=50, time 3.0 day.

For data set [5], the system named is Human immunodeficiency virus 1. Nature of the data set: Antiviral activity against HIV1 LAI infected in human HeLa-P4 cells harboring a stably integrated LTR-linked LacZ reporter gene assessed as inhibition of viral replication preincubated with cells for 2 hrs followed by viral infection and measured after 48 hrs of compound challenge by CPRG based beta-galactosidase assay. To be noted: for pEC50: Human immunodeficiency virus 1, LAI, HeLaP4, read-out: EC50; for EC50: hela p4. The class given is functional, organism-based.

Data set [6] is described as follows: Stability in CD-1 mouse plasma assessed as parent compound remaining at 1 uM measured up to 60 mins by LC-MS/MS analysis. The class given is ADME, cell-free. To be noted: read-out: Stabilty.
A short description of data set [7]: Metabolic stability in CD1 mouse liver microsomes assessed as half life of compound at 1 uM and measured up to 60 mins in presence of NADPH by LC-MS analysis. The class given is ADME, Microsome. Background: Liver microsomes are vesicles of endoplasmic reticulum, rich in cytochrome P450 enzymes.
Data set [8] can be described thus: Octanol/water partition coefficient, logD of the compound at pH 7.4 by shake flask method. The class given is physicochemical.
Data set [9] in a line: Thermodynamic solubility of compound in PBS at pH 7.4 incubated for 24 hrs under shaking condition by HPLC analysis. The class given is physicochemical. As to conditions: read-out: Therm_solubility.
In data set [10] the target is Human immunodeficiency virus type 1 reverse transcriptase (Human immunodeficiency virus 1, UniProt Q72547). Description: Inhibition of wild-type recombinant HIV-1 subtype B reverse transcriptase p66/p51 heterodimer expressed in Escherichia coli using calf thymus DNA and [3H]-deoxythymidine 5'-triphophaste as substrate measured after 15 mins by liquid scintillation counting method. In a few lines: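 Inhibition measured with subtype B wild-type HIV-1 RT in an in vitro susceptibility assay; nevirapine and AZT as positive controls.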

Data set [11] can be described thus: Cmax in po dosed mouse plasma measured after 10 mins. The class given is ADME, organism-based. Also on record: route oral, time 10 min.
The nature of data set [12]: Plasma protein binding in mouse at 1 uM incubated for 4 hrs by rapid equilibrium dialysis method. The class given is ADME, cell-free. As to conditions: read-out: PPB (converted).
The subject of data set [13] is Human immunodeficiency virus 1. Nature of the data set: Inhibition of recombinant HIV1 integrase mediated strand transfer activity at 0.1 to 333 uM in presence of U5A/U5B2 and [gamma-32P]ATP. As to conditions: dose microM 0.1-333. In a few lines: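 HIV-1 integrase strand-transfer reaction run with increasing inhibitor concentrations from 100 nM to 333 µM, with raltegravir as positive control, and the strand-transfer efficiency was measured.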

The structures appear in SMILES notation. pEC50, pIC50: −log10 of the molar value. In brackets after ≈: the same amount, converted by molar mass. Activity calls are given as the source filed them. Some results are limits rather than exact numbers.

The term inhibition denotes the share of the control response that was lost under treatment. For orientation: Cmax means the highest concentration seen after dosing. As usually defined, the pEC50 is the negative decadic logarithm of the EC50, by convention in mol/L. The term half-life denotes the time needed for the level to fall by half in the phase considered. Usually logD stands for lipophilicity at a set pH, counting ionised and neutral species. Read a high logD as higher lipophilicity. As a reminder, the pIC50 is the negative decadic logarithm of the IC50, by convention in mol/L.

As to `COC(=O)c1c(N)c(C#N)nn1-c1ccc(OCc2ccccc2)cc1`, the Activity in data set [1] is 3.8%. Also, in data set [2], the inhibition at 50 µM was below 30%.
On the same counts, the results for `COC(=O)c1c2nc(-c3cccc(Br)c3)cc(N)c2nn1-c1cccc(OC)c1` are 2% and 54%.
On the same counts, the results for `COC(=O)c1c(N)c(C#N)nn1-c1ccccc1` are 7% and below 30%.
In the case of `COC(=O)c1c(N)c(C#N)nn1-c1ccc(F)cc1`, the Activity in data set [1] amounted to 6%. For the same compound, the inhibition at 50 µM in [2] is below 30%.
Compound `COC(=O)c1c(N)c(C#N)nn1-c1cccc(OCc2ccccc2)c1` came in with an Activity in data set [1] of 11%. The highest concentration (Cmax) in data set [3] came to 241 ng/mL. Further, the result in [4] was Active. Further, in data set [5], the pEC50 is 4.82 and the EC50 entry was “Dose-dependent effect”. In data set [6], the remaining at 1 h, 1 µM is 100%. Further, the half-life at 1 µM in data set [7] turned out to be 4.6 min. Also, in [8], the logD turned out to be 3.84. Also, the solubility thermodynamic at 24 h in data set [9] was found to be 1.03 µM (≈ 0.359 µg/mL). For the same compound, in [2], the inhibition at 50 µM was 65%.
With `COC(=O)c1c(N)c(C#N)nn1-c1cccc(C(F)(F)F)c1`, the Activity in [1] is above 15%. The inhibition at 50 µM in data set [2] was below 30%.
For `COC(=O)c1c(N)c(C#N)nn1-c1ccc(C(=O)OC(C)(C)C)cc1` the same measures were 14% and 47%.
For `COC(=O)c1c(N)c(C#N)nn1-c1cccc(C(=O)OC(C)(C)C)c1` the same measures were 0% and 36%.
For `COC(=O)c1c(N)c(C#N)nn1-c1ccc([N+](=O)[O-])cc1` the same measures were 0% and 43%.
`COC(=O)c1c(N)c(C#N)nn1-c1ccc(Cl)cc1`: the Activity in [1] is above 15%. Further, the inhibition at 50 µM in [2] is 56%.
For `COC(=O)c1c(N)c(C#N)nn1-c1ccccc1F` the same measures were 3.6% and below 30%.
On the same counts, the results for `COC(=O)c1c(N)c(C#N)nn1-c1ccccc1OC` are 9.2% and below 30%.
For `COC(=O)c1c(N)c(C#N)nn1-c1ccc(OC)cc1` the same measures were 14.6% and below 30%.
On to `COC(=O)c1c(N)c(C#N)nn1-c1cccc([N+](=O)[O-])c1`, for which the Activity in data set [1] stood at 0%. In [2], the inhibition at 50 µM was 47%.
On the same counts, the results for `COC(=O)c1c(N)c(C#N)nn1-c1ccccc1I` are above 15% and below 30%.
Turning to `COC(=O)c1c(N)c(C#N)nn1-c1ccccc1[N+](=O)[O-]`, in [1], the Activity was determined as 0%. In addition, the inhibition at 50 µM in [2] was found to be 42%.
For `COC(=O)c1c(N)c(C#N)nn1-c1cccc(Cl)c1` the same measures were 11% and below 30%.
Turning to `COC(=O)c1c(N)c(C#N)nn1-c1ccccc1OCc1ccccc1`, the Activity in data set [1] was found to be 9%. Moreover, the maximum concentration (Cmax) was found to be 238 ng/mL in data set [3] and 18 ng/mL in data set [11]. Further, the result in [4] was Active. In addition, in [10], the negative-log IC50 (pIC50) is below 3.00. In addition, the negative logarithm of the EC50 (pEC50) in data set [5] is 4.71. Moreover, the EC50 result in data set [5] is reported as “Dose-dependent effect”. Also, the fraction unbound at 4 h, 1 µM in data set [12] is 0.05. Besides, in [13], the inhibition result was “inactive”. Further, the remaining at 1 h, 1 µM in data set [6] is 100%. In [7], the half-life at 1 µM worked out at 3 min. For the same compound, the logD in data set [8] was determined as 3.69. Further, in [9], the solubility thermodynamic at 24 h worked out at 9.6 µM (≈ 3.34 µg/mL). Also, in [2], the inhibition at 50 µM turned out to be 63%.
In the case of `COC(=O)c1c(N)c(C#N)nn1-c1ccccc1C(=O)OC(C)(C)C`, the Activity in data set [1] is 2.8%. Besides, in [2], the inhibition at 50 µM was below 30%.
On the same counts, the results for `COC(=O)c1c(N)c(C#N)nn1-c1ccc(C(F)(F)F)cc1` are 14% and below 30%.
As for `COC(=O)c1c(N)c(C#N)nn1-c1cccc(F)c1`, the Activity in data set [1] worked out at 0%. For the same compound, in [2], the inhibition at 50 µM turned out to be 48%.
For `C[C@H](Cn1cnc2c(N)ncnc21)OCP(=O)(O)O` [TENOFOVIR ANHYDROUS], in [5], the pEC50 is 4.88.
As for `COC(=O)c1c(N)c(C#N)nn1-c1ccccc1Cl`, the Activity in [1] turned out to be 2.4%. Besides, the inhibition at 50 µM in data set [2] was determined as 30%.
For `C#Cc1ccccc1-n1nc(C#N)c(N)c1C(=O)OC` the same measures were 7% and below 30%.
For `COC(=O)c1c(N)c(C#N)nn1-c1ccc(Br)cc1` the same measures were above 15% and 67%.
For `C#Cc1cccc(-n2nc(C#N)c(N)c2C(=O)OC)c1` the same measures were 14% and below 30%.
The compound `COC(=O)c1c(N)c(C#N)nn1-c1cccc(Br)c1` came in with an Activity in [1] of 9%. Also, the inhibition at 50 µM in data set [2] was 42%.
On the same counts, the results for `COC(=O)c1c(N)c(C#N)nn1-c1cccc(OC)c1` are 6% and below 30%.
On the same counts, the results for `COC(=O)c1c(N)c(C#N)nn1-c1ccccc1Br` are 4.8% and 32%.
